Data set [1] is described as follows: Cytotoxicity against human PBMC cells assessed as cell viability measured after 24 hrs by flowcytometry method. Type of data set: toxicity, cell-based. Particulars: for IC50: pbmc. In outline: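 PBMC from four individual donors were isolated by density centrifugation, frozen, thawed and resuspended at 1.10e6/mL in RPMI with 10% FBS. Compound added from 20 mM DMSO stock by serial dilution in RPMI; final concentrations 500–7.8 µM, in duplicate. After 24 h, live cells counted by flow cytometry using FSC/SSC gating. IC50 calculated for each donor.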

Data set [2] has as its target Hydroxyacylglutathione hydrolase, mitochondrial (Homo sapiens, UniProt Q16775). Kind of data set: Inhibition of recombinant human Glyoxalase-2 assessed as reduction of substrate level using S-D-lactoylglutathione as substrate by spectrophotometric method. In outline:
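Recombinant human glyoxalase II (5–25 nM) in 100 mM MOPS pH 7.2 at 25 °C. Substrate S-D-lactoylglutathione loss followed at 240 nm (ε 3.1 mM−1cm−1). Inhibitor in DMSO added to the substrate mix, and the reaction started with enzyme. Duplicate.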

Data set [3] deals with Klebsiella pneumoniae. The experiment in a line: Synergistic antibacterial activity against Klebsiella pneumonia 7023 clinical isolate strain producing Metallo-beta-lactamase VIM-1 assessed as meropenem MIC in presence of meropenem incubated for 24 hrs by broth microdilution method. Format: functional. In outline:
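CLSI broth microdilution in Mueller-Hinton broth with 5 × 10^4 CFU/well. Meropenem two-fold serial dilutions tested with and without inhibitor fixed at 32 µg/mL, inhibitor added before antibiotic. DMSO ≤1%. […] Growth controls included. Triplicate.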

The subject of the next data set is HeLa. Kind of data set: Cytotoxicity against human HeLa cells assessed as LDH release measured after 24 hrs by CytoTox96 nonradioactive assay. Format: functional, cell-based. In outline: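 HeLa cells (20,000/well) incubated 24 h at 37 °C, 5% CO2 in DMEM with 10% FBS, 4.5 mg/mL glucose and 2 mM L-glutamine, with compound up to 250 µM. LDH release measured. Medium-only control and Triton X-100 maximum-release control included. % cytotoxicity = 100 × sample/maximum release. IC50 taken as 50% cytotoxicity.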

A short description of data set [4]: Inhibition of bacterial Metallo-beta-lactamase VIM-2 (unknown origin) assessed as substrate hydrolysis using meropenem as substrate by UV-visible spectrometry analysis. On the set-up: species or system Bacteria. In outline: (§1)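 Purified MBL enzyme at 1–70 nM final, in 50 mM HEPES pH 7.5 at 30 °C with 0.5% DMSO. Reporter substrate 150 µM imipenem or meropenem; hydrolysis read at 300 nm. […] Ki measured when inhibition exceeded 75%, by competitive-model v0/vi vs [I] slope or Dixon plot. Some runs used 10 min enzyme–inhibitor preincubation. Triplicate.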

Data set [5] can be described thus: Inhibition of bacterial New Delhi metallo-beta-lactamase 1 (unknown origin) assessed as substrate hydrolysis using meropenem as substrate by UV-visible spectrometry analysis. Also on record: species or system Bacteria. Summed up: as §1
Data set [6] is described as follows: Inhibition of bacterial Metallo-beta-lactamase IMP-1 (unknown origin) assessed as substrate hydrolysis using meropenem as substrate by UV-visible spectrometry analysis. Also on record: species or system Bacteria. In outline: as §1
Data set [7] concerns Klebsiella pneumoniae. The experiment in a line: Synergistic antibacterial activity against Klebsiella pneumonia VA 416/02 clinical isolate strain producing Metallo-beta-lactamase VIM-4 assessed as meropenem MIC in presence of meropenem incubated for 24 hrs by broth microdilution method. Particulars: VA 416/02, 24 h.
The nature of data set [8]: Inhibition of bacterial Metallo-beta-lactamase VIM-1 (unknown origin) assessed as substrate hydrolysis using meropenem as substrate by UV-visible spectrometry analysis. On the set-up: species or system Bacteria. Summed up: as §1
The nature of data set [9]: Inhibition of bacterial Metallo-beta-lactamase VIM-4 (unknown origin) assessed as substrate hydrolysis using meropenem as substrate by UV-visible spectrometry analysis. On the set-up: species or system Bacteria. In outline:
as §1

In data set [10] the test system is Bacteria. Kind of data set: Inhibition of bacterial Metallo-beta-lactamase VIM-4 (unknown origin) assessed as substrate hydrolysis at 25 uM using meropenem as substrate by UV-visible spectrometry analysis. Summed up:
as §1

Data set [11] concerns Bacteria. Kind of data set: Inhibition of bacterial Metallo-beta-lactamase VIM-2 (unknown origin) assessed as substrate hydrolysis at 100 uM using meropenem as substrate by UV-visible spectrometry analysis. In outline: as §1
Data set [12] relates to Bacteria. The experiment in a line: Inhibition of bacterial New Delhi metallo-beta-lactamase 1 (unknown origin) assessed as substrate hydrolysis at 100 uM using meropenem as substrate by UV-visible spectrometry analysis. In outline:
as §1

Data set [13] relates to Bacteria. The experiment in a line: Inhibition of bacterial Metallo-beta-lactamase VIM-1 (unknown origin) assessed as substrate hydrolysis at 25 uM using meropenem as substrate by UV-visible spectrometry analysis. In outline:
as §1

For data set [14], the system named is Bacteria. The experiment in a line: Inhibition of bacterial Metallo-beta-lactamase IMP-1 (unknown origin) assessed as substrate hydrolysis at 100 uM using meropenem as substrate by UV-visible spectrometry analysis. In outline:
as §1

Another data set concerns A549. Kind of data set: Cytotoxicity against human A549 cells assessed as cell viability measured after 48 hrs by RealTime-glo MT assay. Particulars: A549, 48 h. Type of data set: functional, cell-based. In outline: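 A549 cells incubated up to 48 h in DMEM with varying compound concentrations. Viable cell number read by bioluminescent real-time viability assay (NanoLuc luciferase with cell-permeant prosubstrate). Viability expressed relative to DMSO-only control culture, and IC50 derived.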

Data set [15] concerns Bacteria. Kind of data set: Inhibition of bacterial Metallo-beta-lactamase VIM-2 (unknown origin) assessed as substrate hydrolysis at 25 uM using meropenem as substrate by UV-visible spectrometry analysis. In outline:
as §1

Data set [16] concerns Bacteria. Kind of data set: Inhibition of bacterial Metallo-beta-lactamase IMP-1 (unknown origin) assessed as substrate hydrolysis at 25 uM using meropenem as substrate by UV-visible spectrometry analysis. Summed up: as §1

For `S=c1[nH]nc(-c2ccccc2)n1CCSCc1ccccc1`, the IC50 result in data set [1] is “Non-Toxic”; in data set [2], 52 µM; in the data set with HeLa, 152 µM. Besides, the MIC was determined as 2 µg/mL with Klebsiella pneumoniae [3] and 4 µg/mL with Klebsiella pneumoniae [7]. The Ki in [4] turned out to be 0.24 µM; in data set [5], 22.3 µM; in data set [6], 19.6 µM; in [8] it was 0.21 µM; in data set [9], 0.31 µM.

On to `S=c1[nH]nc(Cc2ccc3ccccc3c2)n1CCSCc1ccccc1`, for which the inhibition in the data set on Bacteria [10] is 23%; in the data set with Bacteria [11] it was less than 30%; with Bacteria [12] it was less than 30%; with Bacteria [13], less than 15%; with Bacteria [14], 70%.

Turning to `O=[N+]([O-])c1ccc(O)c(CSCCn2c(-c3ccccc3)n[nH]c2=S)c1`, the IC50 at 24 h in data set [1] (human, PBMC cells) was more than 500 µM. The MIC in the data set with Klebsiella pneumoniae [3] was determined as 1 µg/mL; with Klebsiella pneumoniae [7], 4 µg/mL. In addition, the IC50 is more than 250 µM in the data set on HeLa and 125 µM in the data set on A549. Also, the Ki in [4] is 0.21 µM; in [5], 11.9 µM; in [8] it was 0.58 µM; in data set [9], 0.25 µM. In addition, in the data set with Bacteria [14], the inhibition was determined as 62%.

For `S=c1[nH]nc(-c2ccc(-c3ccccc3)cc2)n1CCSCc1ccccc1`, the inhibition in the data set with Bacteria [10] is less than 15%; in the data set with Bacteria [11], less than 30%; in the data set on Bacteria [12], less than 30%; with Bacteria [13], less than 15%; in the data set on Bacteria [14] it was 60%.

With `Cn1cccc1-c1n[nH]c(=S)n1CCSCc1ccccc1`, the IC50 result in data set [1] was “Non-Toxic”; with HeLa, more than 250 µM; in the data set with A549, more than 250 µM. The values for the MIC in the data set on Klebsiella pneumoniae [3] and with Klebsiella pneumoniae [7] were 2 µg/mL and 1 µg/mL, respectively. Further, the inhibition constant (Ki) in data set [4] was 0.34 µM; in data set [5], 28 µM; in data set [6], 9.04 µM; in data set [8], 0.23 µM; in data set [9] it was 0.25 µM. Moreover, the inhibition in the data set on Bacteria [12] turned out to be 75%.

Turning to `S=c1[nH]nc(-c2cccc(-c3ccccc3)c2)n1CCSCc1ccccc1`, the inhibition with Bacteria [15] is less than 15%; in the data set with Bacteria [16] it was 21%; in the data set on Bacteria [12], less than 30%. Besides, the MIC in the data set with Klebsiella pneumoniae [3] and in the data set with Klebsiella pneumoniae [7] was 16 µg/mL each time. Besides, the Ki in data set [9] was determined as 0.89 µM.

Values taken from ChEMBL document CHEMBL5038617, “1,2,4-Triazole-3-thione compounds with a 4-ethyl alkyl/aryl sulfide substituent are broad-spectrum metallo-β-lactamase inhibitors with re-sensitization activity” (Eur J Med Chem, 2021).
